According to PubChem BioAssay:
The source made the active and inactive calls.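 Rule for the calls, unless noted: active = visually confirmed hit in the image check and inhibition above 20%; inconclusive = visually confirmed hit but inhibition not above 20%; inactive = no visual hit in the image check.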

Assays:
[1] = inhibitors of TNFa-induced NFkB p65 translocation, primary screen, imaging, HUVEC, MLSMR starter and 10KST1 sets (AID 438;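 active = inhibition above 20% together with a positive visual image hit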;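 note: compound added about 3h40 before a 20 min TNFalpha stimulation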;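 for inhibition: signal is the nuclear over cytoplasmic p65 intensity ratio per well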); conditions: HUVEC TNFa-induced p65 nuclear translocation; cell count: measured here: nuclei count (cytotoxicity indicator), at 2.08 µM; inhibition: at 2 µM, stronger effect = higher value, 0% TNFa-plus-vehicle, 100% no-TNFa wells
[2] = endothelial E-selectin expression blockers – imaging, HUVEC, immunofluorescence, MLSMR starter and 10KST1 sets, primary screen (AID 487); conditions: HUVEC TNFalpha-induced E-selectin immunofluorescence imaging, at 2 µM; inhibition: stronger effect = higher value; nuclei count: measured here: cell number, toxicity;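 for inhibition: signal is fraction of cell area covered by stained E-selectin grains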;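 for nuclei count: 100% = median nuclei count of all wells on the same plate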
[3] = Primary imaging screen for DUSP6 inhibitors that restore phospho-Erk in transfected HeLa cells, chemical complementation (AID 609;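 active = compounds giving at least 50% inhibition in the cell-based MKP-3 phosphatase rescue imaging test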;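 for inhibition: phospho-Erk level distribution per well compared with pooled transfected vehicle control wells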); conditions: HeLa MKP-3 transfected, phospho-Erk imaging KS statistic, at 10 µM, cells stimulated with TPA for 15 min
[4] = target: Dual specificity protein phosphatase 6 (Homo sapiens) (UniProt Q16828); assay: as above; conditions: HeLa MKP-3 transfected, phospho-Erk imaging KS statistic; at 10 µM; stronger effect = higher value; cells stimulated with TPA for 15 min
[5] = target: Voltage-gated potassium channel subunit beta-2 (Rattus norvegicus) (UniProt P62483); assay: inhibitors of rat Kvbeta2 reductase activity – biochemical, NADPH fluorescence, primary screen (AID 622;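 active = fluorescence slope higher than the sample average by over 3 SD, cut at about -0.22 in these data, passing the limit was not always enough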;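 note: slope of raw intensity against log time taken from 70 to 1610 s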); conditions: recombinant KvBeta, 4-cyanobenzaldehyde reduction, at 10 µM, stronger effect = higher value
[6] = target: Voltage-gated potassium channel subunit beta-2 (Rattus norvegicus) (UniProt P62483); assay: enhancers of rat Kvbeta2 NADPH turnover – biochemical, NADPH fluorescence, primary screen (AID 623;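 active = NADPH fluorescence slope more negative than the mean of all samples by about 3 SD, 99.7% confidence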;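 note: fluorescence intensity change per second fitted from 20 to 320 s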); conditions: Recombinant KvBeta, NADPH fluorescence decrease slope, 10 min; at 10 µM; stronger effect = lower value
[7] = target: Alpha-2C adrenergic receptor (Homo sapiens) (UniProt P18825); assay: compounds altering alpha2C-coupled GIRK flux – cell-based, HEK293 alpha2C/GIRK1/2, thallium flux, primary screen (AID 624;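 active = fluorescence slope after compound addition differing from the mean of all screened samples at 99.7% confidence, in either direction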;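 note: slope of fluorescence ratio to pre-addition baseline per second over 15 to 24 s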); conditions: thallium flux BTC fluorescence, at 10 µM, actives lie on both sides
[8] = inhibitors of larval lipid processing in zebrafish, primary screen, whole organism, PED6 fluorescence, gall bladder and intestine (AID 686;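 active = a full or partial loss of lipid-probe fluorescence in the fish gall bladder, intestine or both, judged by eye; inactive = no fluorescence loss, or compound toxic to the fish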;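 note: larvae 5 to 7 days old with five fish per well; signal comes from phospholipase A2 cleavage of quenched PED6 carried via bile; overnight exposure to compound and PED6 before scoring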); conditions: Zebrafish larvae PED6 lipid processing, fluorescence scoring; screened at 20 µM (by protocol)
Outline: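 Test system – live zebrafish larvae aged 5-7 days, whole organism · Buffer or medium – E3 fish medium · Reagent – quenched phospholipase substrate PED6, 100 nM final, ingested by larvae · Doses – 20 µM single dose · Incubation – overnight compound and PED6 incubation · Technique – visual fluorescence microscopy scoring of gall bladder, gut · Read-out basis – visual per-well fluorescence inhibition score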

[9] = loss of swimming-algae plug formation – whole organism, Chlamydomonas reinhardtii, WT vs cilia-less mutant, absorbance, 96-well, primary screen (AID 463189;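 active = inhibition at or above 50% relative to wild type and mutant plate controls; inactive = inhibition below 50%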;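 note: 0% = wild type cc124 cells in DMSO and 100% = ciliumless bld1 mutant cells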); conditions: Chlamydomonas reinhardtii gravitaxis, OD600 absorbance, 2 days; at 10 µM; stronger effect = higher value
[10] = measured here: cell density z-score
[11] = measured here: nuclear c-Myc green intensity z-score
[12] = measured here: nuclear pErk red intensity z-score, stronger effect = higher value

Voltage-gated potassium channel subunit beta-2 (Rattus norvegicus), sequence (P62483 whole entry, looked up): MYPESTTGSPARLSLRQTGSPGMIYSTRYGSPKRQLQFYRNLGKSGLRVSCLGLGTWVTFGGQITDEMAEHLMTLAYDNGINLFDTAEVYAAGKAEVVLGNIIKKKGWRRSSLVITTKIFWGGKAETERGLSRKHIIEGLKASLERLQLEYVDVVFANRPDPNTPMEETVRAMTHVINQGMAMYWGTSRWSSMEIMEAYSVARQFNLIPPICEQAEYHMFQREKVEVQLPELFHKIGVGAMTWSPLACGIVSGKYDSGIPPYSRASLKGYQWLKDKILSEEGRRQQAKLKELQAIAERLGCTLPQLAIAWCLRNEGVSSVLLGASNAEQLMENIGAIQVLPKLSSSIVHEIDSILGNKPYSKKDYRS
Dual specificity protein phosphatase 6 (Homo sapiens), sequence (Q16828 whole entry, looked up): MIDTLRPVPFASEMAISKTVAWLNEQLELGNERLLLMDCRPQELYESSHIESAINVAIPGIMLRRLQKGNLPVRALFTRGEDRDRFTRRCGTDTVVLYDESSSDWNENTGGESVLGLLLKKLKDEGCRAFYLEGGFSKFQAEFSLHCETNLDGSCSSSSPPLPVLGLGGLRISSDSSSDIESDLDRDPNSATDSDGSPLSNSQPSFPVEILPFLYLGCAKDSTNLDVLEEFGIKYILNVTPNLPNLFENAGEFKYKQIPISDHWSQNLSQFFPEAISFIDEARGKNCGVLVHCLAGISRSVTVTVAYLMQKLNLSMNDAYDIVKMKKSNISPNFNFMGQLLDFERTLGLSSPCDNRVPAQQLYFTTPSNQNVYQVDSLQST
Alpha-2C adrenergic receptor (Homo sapiens), sequence (P18825 whole entry, looked up): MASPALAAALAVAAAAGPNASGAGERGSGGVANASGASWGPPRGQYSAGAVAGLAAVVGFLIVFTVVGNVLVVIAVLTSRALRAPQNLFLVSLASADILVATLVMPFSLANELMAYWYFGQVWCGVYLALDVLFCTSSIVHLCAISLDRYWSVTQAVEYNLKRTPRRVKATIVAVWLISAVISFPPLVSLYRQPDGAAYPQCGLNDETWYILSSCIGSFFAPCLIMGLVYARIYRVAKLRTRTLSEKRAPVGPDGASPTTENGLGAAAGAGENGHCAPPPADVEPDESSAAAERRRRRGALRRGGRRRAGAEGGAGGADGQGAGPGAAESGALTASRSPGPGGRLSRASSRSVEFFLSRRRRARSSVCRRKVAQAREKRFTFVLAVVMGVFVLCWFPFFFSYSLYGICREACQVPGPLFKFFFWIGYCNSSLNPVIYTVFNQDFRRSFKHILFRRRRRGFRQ

Compound	cell count [1]	inhibition [1]	inhibition [2]	nuclei count [2]	z-score [3, 10]	z-score [3, 11]	z-score [3, 12]	inhibition [4]	fluorescence slope [5]	NADPH fluorescence slope [6]	slope [7]	outcome [8]	inhibition [9]
CN1CCN(C(=O)CSc2nc(-c3ccncc3)ccc2C#N)CC1	690	-11.2% (inactive)	-21.2% (inactive)	192%	0.498	0.894	-1.8	-7.28% (inactive)	-0.416 (inactive)	-5e-05 (inactive)	0.00348 (inactive)	inactive	-6.09% (inactive)
COc1cccc(-c2nc(N3CC(C)CC(C)C3)c3ccccc3n2)c1O (stereo unspecified)	535	-11.7% (inactive)	-37.3% (inactive)	180%	-0.935	0.42	2.09	-5.26% (inactive)	-0.393 (inactive)	-2.4e-05 (inactive)	0.00414 (inactive)	inactive	0.389% (inactive)
CC1(c2ccco2)NC(=O)NC1=O (stereo unspecified)	665	-2.9% (inactive)	-112% (inactive)	160%	-0.981	-0.00713	0.00425	-3.98% (inactive)	-0.492 (inactive)	-0.00016 (inactive)	0.00442 (inactive)	inactive	-5.4% (inactive)
NC(=O)CSc1c[nH]c2ccccc12	640	-5.5% (inactive)	73.3% (inactive)	169%	-1.08	0.978	-1.28	17% (inactive)	-0.497 (inactive)	-4.9e-05 (inactive)	0.00438 (inactive)	inactive	31.3% (inactive)
CC(C)Oc1ccc(C(=O)CCN2CCCCC2)cc1	457	6.5% (inactive)	-349% (inactive)	163%	0.309	-0.269	-0.0861	-10.6% (inactive)	-0.258 (inactive)	2.6e-05 (inactive)	0.00524 (inactive)	inactive	139% (active)
CCn1nnc(C(=O)O)c1C(=O)O	547	-8.1% (inactive)	-105% (inactive)	113%	-1.6	1.43	0.467	-1.98% (inactive)	-0.486 (inactive)	-3.2e-05 (inactive)	0.00833 (inactive)	inactive	-1.97% (inactive)
O=C(O)CCSc1ccc2ccccc2n1	502	0.3% (inactive)	-157% (inactive)	135%	1.96	-1.24	-0.378	15.8% (inactive)	-0.49 (inactive)	-7.2e-05 (inactive)	0.00505 (inactive)	inactive	9.45% (inactive)
COc1cc(-c2nn3c(C4CCCCC4)nnc3s2)cc(OC)c1OC	535	-28.6% (inactive)	-115% (inactive)	167%	-1.15	0.143	1.4	-7.86% (inactive)	-0.479 (inactive)	-0.000183 (inactive)	0.00564 (inactive)	inactive	12.1% (inactive)
N#Cc1c(SCC(=O)O)nc(N2CCCCC2)c2c1CCCC2	555	7.3% (inactive)	-50% (inactive)	123%	0.186	-1.79	0.996	16.8% (inactive)	-0.535 (inactive)	-4.5e-05 (inactive)	0.00499 (inactive)	inactive	6.88% (inactive)
O=c1c(C=NCCCn2ccnc2)c(-c2ccccc2)[nH]n1-c1nc2ccccc2s1	579	-6.5% (inactive)	-108% (inactive)	132%	1.34	-0.223	0.991	25.8% (inactive)	-0.47 (inactive)	-1.6e-05 (inactive)	0.00444 (inactive)	inactive	1.09% (inactive)
CC(C)C1Cc2c(C#N)c(N)n(C)c(=S)c2CO1 (stereo unspecified)	548	1.3% (inactive)	-204% (inactive)	134%	-0.967	0.261	0.802	-8.76% (inactive)	-0.509 (inactive)	-4e-05 (inactive)	0.00431 (inactive)	inactive	-8.05% (inactive)
Nc1nnnn1CC(=O)OCc1cccc(Br)c1	351	-7.3% (inactive)	-43.6% (inactive)	167%	0.909	-0.848	1.13	1.42% (inactive)	-0.446 (inactive)	-0.000151 (inactive)	0.00561 (inactive)	inactive	-1.03% (inactive)
